Broadly, the IC50 is the concentration that gives 50% inhibition. The low end stands for greater potency, the high end for weaker potency.

A short description of the experiment: Cytotoxicity against human LTEDaro cells after 72 hrs by MTT assay. In kind it is functional, cell-based. The method in brief: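 LTEDaro cells (long-term estrogen-deprived MCF-7aro) seeded in custom medium for 24 h, then exposed to a range of concentrations in DMSO (final ≤0.1%) for 72 h, with vehicle-matched DMSO controls. Medium then replaced with 0.5 mg/ml MTT for 2 h at 37°C in CO2 incubator; formazan dissolved in DMSO and read at 570 nm; triplicates.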
(Formazan colour is commonly taken as a measure of viable cells.)
In turn, `CC(C)c1ccc(COc2cc(NC(=O)C3CCCCC3)ccc2N(C)S(C)(=O)=O)cc1` showed an IC50 of 16.1 µM.

In turn, `CN(c1ccc(NC(=O)C2CCCCC2)cc1OCc1cc(Cl)ccc1Cl)S(C)(=O)=O` displayed an IC50 of 1 µM.

Compound `Cc1cccc(C)c1COc1cc(NC(=O)Cc2ccccn2)ccc1N(C)S(C)(=O)=O` displayed a concentration for half-maximal inhibition (IC50) of 41.4 µM.

Regarding `Cc1ccccc1COc1cc(NC(=O)Cc2ccccn2)ccc1N(C)S(C)(=O)=O`, inhibition was half-maximal at 93.9 µM (IC50).

In the case of `CC(C)c1ccc(COc2cc(NC(=O)Cc3ccccn3)ccc2N(C)S(C)(=O)=O)cc1`, the half-inhibitory concentration (IC50) stood at 11.4 µM.

Regarding `Cc1cc(C)c(COc2cc(NC(=O)c3ccccc3)ccc2N(C)S(C)(=O)=O)c(C)c1`, the midpoint of inhibition, the IC50, lay at 10.3 µM.

Compound `Cc1ccccc1COc1cc(NC(=O)Cc2ccncc2)ccc1N(C)S(C)(=O)=O` displayed a half-inhibitory concentration (IC50) of 11.8 µM.

Regarding `CCCCCCOc1cc(NC(=O)C2CCCCC2)ccc1N(C)S(C)(=O)=O`, 6.98 µM corresponded to half-maximal inhibition (IC50).

As for `Cc1ccccc1COc1cc(NC(=O)C2CCCCC2)ccc1N(C)S(C)(=O)=O`, the midpoint of inhibition, the IC50, lay at 28.5 µM.

In the case of `CC(C)c1ccc(COc2cc(NC(=O)Cc3cccnc3)ccc2N(C)S(C)(=O)=O)cc1`, the IC50 turned out to be 8.26 µM.

`Cc1ccccc1COc1cc(NC(=O)Cc2cccnc2)ccc1N(C)S(C)(=O)=O` yielded an IC50 of 71.5 µM.

The compound `Cc1cccc(C)c1COc1cc(NC(=O)C2CCCCC2)ccc1N(C)S(C)(=O)=O` came in with an IC50 of 39.4 µM.

`CCCCCCOc1cc(NC(=O)Cc2ccncc2)ccc1N(C)S(C)(=O)=O` registered an IC50 of 9.56 µM.

`Cc1cc(C)c(COc2cc(NC(=O)C3CCCCC3)ccc2N(C)S(C)(=O)=O)c(C)c1` displayed an IC50 of 18.5 µM.

In the case of `CCCCCCOc1cc(NC(=O)Cc2ccccn2)ccc1N(C)S(C)(=O)=O`, the half-inhibitory concentration (IC50) was 7.68 µM.

For `Cc1cccc(COc2cc(NC(=O)Cc3cccnc3)ccc2N(C)S(C)(=O)=O)c1`, the midpoint of inhibition, the IC50, lay at 93.6 µM.

Compound `Cc1ccc(C)c(COc2cc(NC(=O)c3ccccc3)ccc2N(C)S(C)(=O)=O)c1` had an IC50 of 4.68 µM.

Regarding `Cc1cccc(C)c1COc1cc(NC(=O)Cc2cccnc2)ccc1N(C)S(C)(=O)=O`, the IC50 came to 22.5 µM.

Compound `CC(C)c1ccc(COc2cc(NC(=O)c3ccccc3)ccc2N(C)S(C)(=O)=O)cc1` came in with a half-inhibitory concentration (IC50) of 7.93 µM.

`Cc1ccc(C)c(COc2cc(NC(=O)Cc3ccncc3)ccc2N(C)S(C)(=O)=O)c1`: inhibition was half-maximal at 2.37 µM (IC50).

Turning to `CN(c1ccc(NC(=O)Cc2ccncc2)cc1OCc1cc(Cl)ccc1Cl)S(C)(=O)=O`, the half-inhibitory concentration (IC50) is 7.64 µM.

The compound `Cc1cccc(COc2cc(NC(=O)C3CCCCC3)ccc2N(C)S(C)(=O)=O)c1` gave a concentration for half-maximal inhibition (IC50) of 44.2 µM.

`CCCCCCOc1cc(NC(=O)c2ccccc2)ccc1N(C)S(C)(=O)=O` came in with a concentration for half-maximal inhibition (IC50) of 12 µM.

In the case of `Cc1ccccc1COc1cc(NC(=O)c2ccccc2)ccc1N(C)S(C)(=O)=O`, half-maximal inhibition (IC50) was put at 176 µM.

In turn, `Cc1cccc(COc2cc(NC(=O)c3ccccc3)ccc2N(C)S(C)(=O)=O)c1` had an IC50 of 16.1 µM.

Compound `Cc1ccc(C)c(COc2cc(NC(=O)Cc3cccnc3)ccc2N(C)S(C)(=O)=O)c1` came in with an IC50 of 1.69 µM.

Compound `CS(=O)(=O)Nc1ccc([N+](=O)[O-])cc1Oc1ccccc1` [NIMESULIDE] came in with an IC50 of 173 µM.

For the compound `Cc1cc(C)c(COc2cc(NC(=O)Cc3cccnc3)ccc2N(C)S(C)(=O)=O)c(C)c1`, the midpoint of inhibition, the IC50, lay at 10.4 µM.

For `Cc1cccc(COc2cc(NC(=O)Cc3ccccn3)ccc2N(C)S(C)(=O)=O)c1`, the IC50 worked out at 14.9 µM.

As for `Cc1cccc(C)c1COc1cc(NC(=O)Cc2ccncc2)ccc1N(C)S(C)(=O)=O`, the 50% inhibitory concentration (IC50) came out at 19.9 µM.

`CN(c1ccc(NC(=O)c2ccccc2)cc1OCc1cc(Cl)ccc1Cl)S(C)(=O)=O` returned a half-inhibitory concentration (IC50) of 2.15 µM.

For `CN(c1ccc(NC(=O)Cc2ccccn2)cc1OCc1cc(Cl)ccc1Cl)S(C)(=O)=O`, the half-inhibitory concentration (IC50) was 23.6 µM.

In the case of `CC(C)c1ccc(COc2cc(NC(=O)Cc3ccncc3)ccc2N(C)S(C)(=O)=O)cc1`, the midpoint of inhibition, the IC50, lay at 11.5 µM.

In turn, `CCCCCCOc1cc(NC(=O)Cc2cccnc2)ccc1N(C)S(C)(=O)=O` came in with a half-maximal inhibitory concentration (IC50) of 12.1 µM.

Turning to `CN(c1ccc(NC(=O)Cc2cccnc2)cc1OCc1cc(Cl)ccc1Cl)S(C)(=O)=O`, the concentration for half-maximal inhibition (IC50) is 14.1 µM.

Take `Cc1cc(C)c(COc2cc(NC(=O)Cc3ccncc3)ccc2N(C)S(C)(=O)=O)c(C)c1`: the half-inhibitory concentration (IC50) was 13.2 µM.

As to `Cc1cc(C)c(COc2cc(NC(=O)Cc3ccccn3)ccc2N(C)S(C)(=O)=O)c(C)c1`, the IC50 is 51.3 µM.

As for `Cc1cccc(C)c1COc1cc(NC(=O)c2ccccc2)ccc1N(C)S(C)(=O)=O`, half-maximal inhibition (IC50) required 16.2 µM.

As for `Cc1ccc(C)c(COc2cc(NC(=O)Cc3ccccn3)ccc2N(C)S(C)(=O)=O)c1`, the IC50 stood at 174 µM.

`Cc1cccc(COc2cc(NC(=O)Cc3ccncc3)ccc2N(C)S(C)(=O)=O)c1`: the IC50 was 16.1 µM.
